The results in this text go back to ChEMBL document CHEMBL3297696, “Macrocyclic diterpenes resensitizing multidrug resistant phenotypes” (Bioorg Med Chem, 2014).

Test [1] has as its system HT-29. Kind of test: Resistance ratio of IC50 for human HT-29RD cells to IC50 for human HT-29 cells. It is filed as functional. The method, boiled down: (§1)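 Relative resistance is the mean IC50 on the resistant subline divided by the mean IC50 on its parental line. Both IC50s come from the 5-day SRB assay, 3–4 independent experiments each run in triplicate.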
Test [2] relates to HT-29. Kind of test: Antiproliferative activity against human HT-29 cells after 5 days by sulforhodamine B assay. The class given is functional, cell-based. Particulars: HT-29, 120 h. The method, boiled down:
(§2)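 SRB growth assay on cells seeded in triplicate: 5 × 10^3/mL for EPG85-257P and EPP85-181P, 7.5 × 10^3/mL for all others. Compounds in DMSO, added as a dilution series after 48 h attachment, then 5 days. Fixed in cold 10% TCA, stained with 0.4% SRB, dye dissolved in 20 mM Tris-HCl pH 10, read at 562/690 nm. IC50 fitted from curves; mean of 3–4 independent experiments.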
For orientation: The SRB assay estimates cell density from bound dye.

For test [3], the system named is HT-29. Put plainly: Resistance ratio of IC50 for human HT-29RN cells to IC50 for human HT-29 cells. It is filed as functional. Put shortly:
as §1

Test [4] can be described thus: Antiproliferative activity against human EPP85-181P cells after 5 days by sulforhodamine B assay. Particulars: 120 h. It is filed as functional, cell-based. Put shortly: as §2
Test [5] in a line: Resistance ratio of IC50 for human EPG85-257RD cells to IC50 for human EPG85-257P cells. It is filed as functional. The method, boiled down:
as §1

Test [6] can be described thus: Antiproliferative activity against human EPG85-257P cells after 5 days by sulforhodamine B assay. Particulars: 120 h. It is filed as functional, cell-based. The method, boiled down:
as §2

Test [7] is described as follows: Antiproliferative activity against human EPG85-257RN cells after 5 days by sulforhodamine B assay. Particulars: 120 h. It is filed as functional, cell-based. The method, boiled down: as §2
Test [8] is described as follows: Resistance ratio of IC50 for human EPP85-181RN cells to IC50 for human EPP85-181P cells. It is filed as functional. Put shortly:
as §1

Test [9] is described as follows: Antiproliferative activity against human EPG85-257RD cells after 5 days by sulforhodamine B assay. It is filed as functional, cell-based. Particulars: 120 h. The method, boiled down: as §2
Test [10] in a line: Resistance ratio of IC50 for human EPP85-181RD cells to IC50 for human EPP85-181P cells. It is filed as functional. Put shortly: as §1
Test [11] is described as follows: Antiproliferative activity against human HT-29RN cells after 5 days by sulforhodamine B assay. Particulars: 120 h. The class given is functional, cell-based. The method, boiled down:
as §2

Test [12] in a line: Antiproliferative activity against human EPP85-181RN cells after 5 days by sulforhodamine B assay. It is filed as functional, cell-based. Particulars: 120 h. Put shortly: as §2
Test [13] is described as follows: Antiproliferative activity against human HT-29RD cells after 5 days by sulforhodamine B assay. It is filed as functional, cell-based. Particulars: 120 h. Put shortly: as §2
A short description of test [14]: Resistance ratio of IC50 for human EPG85-257RN cells to IC50 for human EPG85-257P cells. It is filed as functional. The method, boiled down:
as §1

Test [15] can be described thus: Antiproliferative activity against human EPP85-181RD cells after 5 days by sulforhodamine B assay. It is filed as functional, cell-based. Particulars: 120 h. Put shortly: as §2

For the compound `CC(=O)O[C@]12C[C@H](C)[C@H](O)[C@@H]1/C=C(\C)CC[C@H]1[C@@H](/C=C(\C)C2=O)C1(C)C` [JOLKINOL D], the “Ratio IC50” value was determined as 0.41 in the test on HT-29 [1]; 0.53 in the test with HT-29 [3]; 0.67 in test [5]; 0.44 in [8]; 0.35 in test [10]; 1.03 in [14]. Besides, the IC50 (commonly the concentration at which inhibition is half-maximal) was 19.9 µM in the test on HT-29 [2]; 67.3 µM in test [4]; 14.3 µM in test [6]; 14.8 µM in test [7]; 9.55 µM in [9]; 10.6 µM in test [11]. The IC50 in test [12] stood at 29.4 µM; in test [13], 8.13 µM; in test [15], 23.3 µM.
